In ChEMBL document CHEMBL1156147, “Phosphoramidates of 2'-beta-D-arabinouridine (AraU) as phosphate prodrugs; design, synthesis, in vitro activity and metabolism” (Bioorg Med Chem, 2010):
Activity calls are given as the source filed them.

Columns and labels:
[1] = test system: Mammalian orthoreovirus 1; assay: Antiviral activity against Reovirus 1 assessed as inhibition of virus-induced cytopathicity by cell based assay; assay type: functional, organism-based
How it was run: (§1)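 Cytopathicity reduction in confluent HEL, Vero, HeLa, CFKC or MDCK monolayers. Cells were inoculated with 100 CCID50 of virus and allowed 1–2 h adsorption. Residual virus was then removed and cells were incubated with serially varied compound. CPE was scored once complete in untreated infected controls. EC50 is the concentration halving virus-induced cytopathicity.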

[2] = test system: Respiratory syncytial virus; assay: Antiviral activity against Respiratory syncytial virus Long assessed as inhibition of virus-induced cytopathicity by cell based assay; assay type: functional, organism-based; how it was run: as §1
CCRF-CEM = assay: Cytostatic activity human CEM cells; assay type: functional, cell-based
Punta Toro virus = assay: Antiviral activity against Punta Toro virus assessed as inhibition of virus-induced cytopathicity by cell based assay; assay type: functional, organism-based; how it was run: as §1
Human respirovirus 3 = assay: Antiviral activity against Human parainfluenza virus 3 assessed as inhibition of virus-induced cytopathicity by cell based assay; assay type: functional, organism-based; how it was run: as §1
Influenza A virus [3] = assay: Antiviral activity against influenza A virus H3N2 assessed as inhibition of virus-induced cytopathicity by cell based assay; assay type: functional, organism-based
Influenza A virus [4] = assay: Antiviral activity against influenza A virus H1N1 assessed as inhibition of virus-induced cytopathicity by cell based assay; assay type: functional, organism-based
KG-1 = assay: Cytostatic activity human KG1 cells; assay type: functional, cell-based
How it was run: (§2)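 Leukaemia cells were exposed to serial dilutions from 100 μM down to 0.02 μM for 72 h at 37 °C, 5% CO2. MTS was then added for a further 4 h. Absorbance was read at 490 nm and viability calculated relative to untreated controls. IC50 is the concentration at which 50% of cells are no longer viable.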

Sindbis virus = assay: Antiviral activity against Sindbis virus assessed as inhibition of virus-induced cytopathicity by cell based assay; assay type: functional, organism-based; how it was run: as §1
HL-60 = assay: Cytostatic activity against human HL60 cells; assay type: functional, cell-based; how it was run: as §2
[5] = test system: Human immunodeficiency virus 1; assay: Antiviral activity against HIV1 3B infected human CEM cells assessed as inhibition of syncytia formation after 4 days; assay type: functional, organism-based; settings: CCRF-CEM
How it was run: (§3)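 Human CEM cells (~3 × 10^5 cells/mL) were infected with ~100 CCID50/mL of HIV-1(IIIB) or HIV-2(ROD) and seeded with compound dilutions. Syncytia formation was examined microscopically after 4 days at 37 °C. EC50 is the concentration reducing virus-induced cytopathicity by 50%.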

Human alphaherpesvirus 1 [6] = assay: Antiviral activity against HSV1 KOS assessed as inhibition of virus-induced cytopathicity by cell based assay; assay type: functional, organism-based; how it was run: as §1
Human alphaherpesvirus 1 [7] = assay: Antiviral activity against thymidine kinase deficient acyclovir resistant HSV1 KOS assessed as inhibition of virus-induced cytopathicity by cell based assay; assay type: functional, organism-based
Vaccinia virus = assay: Antiviral activity against Vaccinia virus lederle assessed as inhibition of virus-induced cytopathicity by cell based assay; assay type: functional, organism-based; settings: Orthopoxvirus vaccinia
[8] = test system: Human immunodeficiency virus 2; assay: Antiviral activity against HIV2 infected human CEM cells assessed as inhibition of syncytia formation after 4 days; assay type: functional, organism-based; settings: CCRF-CEM; how it was run: as §3
NB-4 = assay: Cytostatic activity against human NB4 cells; assay type: functional, cell-based; how it was run: as §2
Human alphaherpesvirus 2 = assay: Antiviral activity against Herpes simplex virus2 G assessed as inhibition of virus-induced cytopathicity by cell based assay; assay type: functional, organism-based; settings: strain G; how it was run: as §1
U-937 = assay: Cytostatic activity human U937 cells; assay type: functional, cell-based; how it was run: as §2
L1210 = assay: Cytostatic activity mouse L1210 cells; assay type: functional, cell-based
[9] = test system: Vesicular stomatitis virus; assay: Antiviral activity against Vesicular stomatitis virus assessed as inhibition of virus-induced cytopathicity by cell based assay; assay type: functional, organism-based
Coxsackievirus B4 = assay: Antiviral activity against Coxsackievirus B4 assessed as inhibition of virus-induced cytopathicity by cell based assay; assay type: functional, organism-based; how it was run: as §1
MCF7 = assay: Cytostatic activity against human MCF7 cells after 96 hrs by MTT assay; assay type: functional, cell-based; settings: MCF7, 96 h
How it was run: (§4)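 Cells were seeded at 5 × 10^3 per well and allowed 24 h to adhere. Compound was added from DMSO stocks as decimal dilutions (final 0.1–100 μM) for 96 h at 37 °C, 5% CO2. MTT (final 0.5 mg/mL) was added for 4 h and formazan solubilised in 10% Triton X-100/PBS. Absorbance was read at 540 nm. IC50 is inhibition relative to control.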

A549 = assay: Cytostatic activity against human A549 cells after 96 hrs by MTT assay; assay type: functional, cell-based; settings: A549, 96 h; how it was run: as §4
LoVo = assay: Cytostatic activity against human LoVo cells after 96 hrs by MTT assay; assay type: functional, cell-based; how it was run: as §4
PC-3 = assay: Cytostatic activity against human PC3 cells after 96 hrs by MTT assay; assay type: functional, cell-based; settings: PC-3, 96 h; how it was run: as §4
[10] = Metabolic stability assessed as half life in the presence of carboxypeptidase Y after 3 hrs at pH 7.6; assay type: ADME; settings: Saccharomyces cerevisiae (yeast)

O=c1ccn([C@@H]2O[C@H](CO)[C@@H](O)[C@@H]2O)c(=O)[nH]1 [ARAURIDINE]
90 µM: IC50 (HL-60)
> 500 µM: IC50 (CCRF-CEM)
> 100 µM: IC50 (U-937)
25 µM: IC50 (KG-1)
69 µM: IC50 (NB-4)
inactive: inhibition [1] | inhibition [2] | inhibition (Punta Toro virus) | inhibition (Human respirovirus 3) | inhibition (Influenza A virus [3]) | inhibition (Influenza A virus [4]) | inhibition (Sindbis virus) | inhibition [5] | inhibition (Human alphaherpesvirus 1 [6]) | inhibition (Human alphaherpesvirus 1 [7]) | inhibition (Vaccinia virus) | inhibition [8] | inhibition (Human alphaherpesvirus 2) | inhibition [9] | inhibition (Coxsackievirus B4)
170 µM: IC50 (L1210)

C[C@@H](NP(=O)(OC[C@H]1O[C@@H](n2ccc(=O)[nH]c2=O)[C@@H](O)[C@@H]1O)Oc1ccccc1)C(=O)OCc1ccccc1 (some centres not stated)
470 µM: IC50 (L1210)
inactive: inhibition [1] | inhibition [2] | inhibition (Punta Toro virus) | inhibition (Human respirovirus 3) | inhibition (Influenza A virus [3]) | inhibition (Influenza A virus [4]) | inhibition (Sindbis virus) | inhibition [5] | inhibition (Human alphaherpesvirus 1 [6]) | inhibition (Human alphaherpesvirus 1 [7]) | inhibition (Vaccinia virus) | inhibition [8] | inhibition (Human alphaherpesvirus 2) | inhibition [9] | inhibition (Coxsackievirus B4)
> 100 µM: IC50 (A549) | IC50 (LoVo) | IC50 (PC-3) | IC50 (U-937)
90 µM: IC50 (KG-1)
92 µM: IC50 (HL-60)
88 µM: IC50 (NB-4)
313 µM: IC50 (CCRF-CEM)
50 µM: IC50 (MCF7)

C[C@H](NP(=O)(OC[C@H]1O[C@@H](n2ccc(=O)[nH]c2=O)[C@@H](O)[C@@H]1O)Oc1ccccc1)C(=O)OCc1ccccc1 (some centres not stated)
38 µM: IC50 (NB-4)
63 µM: IC50 (KG-1)
184 µM: IC50 (L1210)
92 µM: IC50 (U-937)
188 µM: IC50 (CCRF-CEM)
15 min: half-life [10]
> 100 µM: IC50 (MCF7) | IC50 (A549) | IC50 (LoVo) | IC50 (HL-60) | IC50 (PC-3)
inactive: inhibition [1] | inhibition [2] | inhibition (Punta Toro virus) | inhibition (Human respirovirus 3) | inhibition (Influenza A virus [3]) | inhibition (Influenza A virus [4]) | inhibition (Sindbis virus) | inhibition [5] | inhibition (Human alphaherpesvirus 1 [6]) | inhibition (Human alphaherpesvirus 1 [7]) | inhibition (Vaccinia virus) | inhibition [8] | inhibition (Human alphaherpesvirus 2) | inhibition [9] | inhibition (Coxsackievirus B4)

O=C(CNP(=O)(OC[C@H]1O[C@@H](n2ccc(=O)[nH]c2=O)[C@@H](O)[C@@H]1O)Oc1ccccc1)OCc1ccccc1 (some centres not stated)
> 100 µM: IC50 (MCF7) | IC50 (A549) | IC50 (LoVo) | IC50 (HL-60) | IC50 (PC-3) | IC50 (U-937)
inactive: inhibition [1] | inhibition [2] | inhibition (Punta Toro virus) | inhibition (Human respirovirus 3) | inhibition (Influenza A virus [3]) | inhibition (Influenza A virus [4]) | inhibition (Sindbis virus) | inhibition [5] | inhibition (Human alphaherpesvirus 1 [6]) | inhibition (Human alphaherpesvirus 1 [7]) | inhibition (Vaccinia virus) | inhibition [8] | inhibition (Human alphaherpesvirus 2) | inhibition [9] | inhibition (Coxsackievirus B4)
39 µM: IC50 (KG-1)
52 µM: IC50 (NB-4)
256 µM: IC50 (L1210)
196 µM: IC50 (CCRF-CEM)

COC(=O)[C@H](C)NP(=O)(OC[C@H]1O[C@@H](n2ccc(=O)[nH]c2=O)[C@@H](O)[C@@H]1O)Oc1ccccc1 (some centres not stated)
53 µM: IC50 (NB-4)
32 µM: IC50 (KG-1)
> 100 µM: IC50 (MCF7) | IC50 (A549) | IC50 (LoVo) | IC50 (HL-60) | IC50 (PC-3) | IC50 (U-937)
> 500 µM: IC50 (CCRF-CEM) | IC50 (L1210)
inactive: inhibition [1] | inhibition [2] | inhibition (Punta Toro virus) | inhibition (Human respirovirus 3) | inhibition (Influenza A virus [3]) | inhibition (Influenza A virus [4]) | inhibition (Sindbis virus) | inhibition [5] | inhibition (Human alphaherpesvirus 1 [6]) | inhibition (Human alphaherpesvirus 1 [7]) | inhibition (Vaccinia virus) | inhibition [8] | inhibition (Human alphaherpesvirus 2) | inhibition [9] | inhibition (Coxsackievirus B4)

CC(C)OC(=O)[C@H](C)NP(=O)(OC[C@H]1O[C@@H](n2ccc(=O)[nH]c2=O)[C@@H](O)[C@@H]1O)Oc1cccc2ccccc12 (some centres not stated)
77 µM: IC50 (NB-4)
181 µM: IC50 (CCRF-CEM)
> 100 µM: IC50 (MCF7) | IC50 (A549) | IC50 (LoVo) | IC50 (PC-3) | IC50 (U-937)
250 µM: IC50 (L1210)
inactive: inhibition [1] | inhibition [2] | inhibition (Punta Toro virus) | inhibition (Human respirovirus 3) | inhibition (Influenza A virus [3]) | inhibition (Influenza A virus [4]) | inhibition (Sindbis virus) | inhibition [5] | inhibition (Human alphaherpesvirus 1 [6]) | inhibition (Human alphaherpesvirus 1 [7]) | inhibition (Vaccinia virus) | inhibition [8] | inhibition (Human alphaherpesvirus 2) | inhibition [9] | inhibition (Coxsackievirus B4)
84 µM: IC50 (HL-60)
67 µM: IC50 (KG-1)
